# In PubChem BioAssay AID463148 (The Scripps Research Institute Molecular Screening Center, 2010):
# Calls of active or inactive are those of the source.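 Rule for the calls: active = fold change inhibition above 1.5; inactive = the rest.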
# Tested on: GAL4DBD-VP16 transactivation domain fusion (Human herpesvirus 1 VP16)
# Experiment: inhibition of VP16-driven luciferase reporter – cell-based, luminescence, HEK293T, powder samples, counter-screen for RORA inverse agonist project, late-stage follow-up (AID 463148)
# Conditions: HEK293T GAL4-VP16 UAS-luciferase, 18-24 h, at 10 µM, active compounds read high
# Summary of the method: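 Assay system: transfected HEK293T GAL4-VP16 UAS-luciferase reporter cells; Incubation: 20 h compound exposure after transfection; Measured by: luciferase luminescence; Read-out: fold change relative to DMSO wells; Control set: DMSO vehicle wells; Repeats: six replicates per compound, averaged.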
row,Structure (SMILES),fold change inhibition
1,O=C(Nc1ccc(C(O)(C(F)(F)F)C(F)(F)F)cc1)c1ccc(F)cc1F,1.68
2,O=C(Nc1ccc(C(O)(C(F)(F)F)C(F)(F)F)cc1)c1c(F)cccc1F,1.05 (inactive)
3,O=C(Nc1ccc(C(O)(C(F)(F)F)C(F)(F)F)cc1)c1ccc(Cl)cc1,1.27 (inactive)
4,O=C(Nc1ccc(C(O)(C(F)(F)F)C(F)(F)F)cc1)c1ccccc1C(F)(F)F,0.941 (inactive)
5,O=C(Nc1ccc(C(O)(C(F)(F)F)C(F)(F)F)cc1)c1ccc(F)cc1Cl,1.01 (inactive)
6,O=S(=O)(Nc1ccc(C(O)(C(F)(F)F)C(F)(F)F)cc1)c1cccs1,0.97 (inactive)
